Data as given in ChEMBL document CHEMBL5696442, “Discovery of type II inhibitors of TGFβ-activated kinase 1 (TAK1) and mitogen-activated protein kinase kinase kinase kinase 2 (MAP4K2)” (J Med Chem, 2015).
Active and inactive are the calls of the source. No cut-off for these calls is given here.

What was measured:
[1] = target: Serine/threonine-protein kinase WNK4 (Homo sapiens) (UniProt Q96J92); assay: Inhibition of Wnk4 Lys2 labeling site in human A-375 cells at 0.5 uM by KiNativ Profiling analysis relative to control; assay type: cell-based
Sequence of Serine/threonine-protein kinase WNK4 (Homo sapiens) (Q96J92 whole entry): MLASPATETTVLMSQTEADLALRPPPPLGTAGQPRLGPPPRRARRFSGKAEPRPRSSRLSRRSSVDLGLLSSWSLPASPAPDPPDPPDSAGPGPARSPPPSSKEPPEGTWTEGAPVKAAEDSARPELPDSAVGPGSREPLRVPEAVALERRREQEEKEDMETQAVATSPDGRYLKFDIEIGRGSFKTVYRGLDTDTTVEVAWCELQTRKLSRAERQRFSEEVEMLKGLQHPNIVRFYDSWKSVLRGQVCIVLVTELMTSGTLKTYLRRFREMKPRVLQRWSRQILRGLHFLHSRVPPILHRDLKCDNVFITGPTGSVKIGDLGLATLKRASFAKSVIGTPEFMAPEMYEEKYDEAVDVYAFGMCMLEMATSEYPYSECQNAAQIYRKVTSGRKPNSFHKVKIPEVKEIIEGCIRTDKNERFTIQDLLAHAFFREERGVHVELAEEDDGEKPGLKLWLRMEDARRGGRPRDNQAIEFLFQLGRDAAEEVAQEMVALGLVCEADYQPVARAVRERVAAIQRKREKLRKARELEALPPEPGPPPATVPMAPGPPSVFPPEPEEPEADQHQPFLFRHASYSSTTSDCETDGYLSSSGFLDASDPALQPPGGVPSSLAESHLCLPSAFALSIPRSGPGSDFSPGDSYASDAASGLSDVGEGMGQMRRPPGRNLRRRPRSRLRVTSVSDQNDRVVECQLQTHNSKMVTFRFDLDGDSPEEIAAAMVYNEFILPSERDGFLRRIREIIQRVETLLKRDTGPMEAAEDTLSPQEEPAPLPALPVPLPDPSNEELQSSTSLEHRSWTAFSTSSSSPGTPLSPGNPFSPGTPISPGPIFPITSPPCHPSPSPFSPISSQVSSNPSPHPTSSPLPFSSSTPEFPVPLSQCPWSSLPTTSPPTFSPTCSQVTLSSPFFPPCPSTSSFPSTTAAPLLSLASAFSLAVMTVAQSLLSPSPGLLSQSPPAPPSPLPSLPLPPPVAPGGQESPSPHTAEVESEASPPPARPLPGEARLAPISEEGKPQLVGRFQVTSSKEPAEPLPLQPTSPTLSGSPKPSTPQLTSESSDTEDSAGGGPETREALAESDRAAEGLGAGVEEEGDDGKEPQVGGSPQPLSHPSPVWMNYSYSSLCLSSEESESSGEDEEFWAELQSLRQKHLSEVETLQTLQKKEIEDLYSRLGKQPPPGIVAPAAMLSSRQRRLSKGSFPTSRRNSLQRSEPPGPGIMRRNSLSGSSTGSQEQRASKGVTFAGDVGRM

[2] = target: T1, Ephrin type-B receptor 2 (Homo sapiens) (UniProt P29323); assay: Inhibition of EPHB2 (unknown origin) at 10 uM by Ambit Kinomescan binding assay relative to control
T1 sequence (whole entry): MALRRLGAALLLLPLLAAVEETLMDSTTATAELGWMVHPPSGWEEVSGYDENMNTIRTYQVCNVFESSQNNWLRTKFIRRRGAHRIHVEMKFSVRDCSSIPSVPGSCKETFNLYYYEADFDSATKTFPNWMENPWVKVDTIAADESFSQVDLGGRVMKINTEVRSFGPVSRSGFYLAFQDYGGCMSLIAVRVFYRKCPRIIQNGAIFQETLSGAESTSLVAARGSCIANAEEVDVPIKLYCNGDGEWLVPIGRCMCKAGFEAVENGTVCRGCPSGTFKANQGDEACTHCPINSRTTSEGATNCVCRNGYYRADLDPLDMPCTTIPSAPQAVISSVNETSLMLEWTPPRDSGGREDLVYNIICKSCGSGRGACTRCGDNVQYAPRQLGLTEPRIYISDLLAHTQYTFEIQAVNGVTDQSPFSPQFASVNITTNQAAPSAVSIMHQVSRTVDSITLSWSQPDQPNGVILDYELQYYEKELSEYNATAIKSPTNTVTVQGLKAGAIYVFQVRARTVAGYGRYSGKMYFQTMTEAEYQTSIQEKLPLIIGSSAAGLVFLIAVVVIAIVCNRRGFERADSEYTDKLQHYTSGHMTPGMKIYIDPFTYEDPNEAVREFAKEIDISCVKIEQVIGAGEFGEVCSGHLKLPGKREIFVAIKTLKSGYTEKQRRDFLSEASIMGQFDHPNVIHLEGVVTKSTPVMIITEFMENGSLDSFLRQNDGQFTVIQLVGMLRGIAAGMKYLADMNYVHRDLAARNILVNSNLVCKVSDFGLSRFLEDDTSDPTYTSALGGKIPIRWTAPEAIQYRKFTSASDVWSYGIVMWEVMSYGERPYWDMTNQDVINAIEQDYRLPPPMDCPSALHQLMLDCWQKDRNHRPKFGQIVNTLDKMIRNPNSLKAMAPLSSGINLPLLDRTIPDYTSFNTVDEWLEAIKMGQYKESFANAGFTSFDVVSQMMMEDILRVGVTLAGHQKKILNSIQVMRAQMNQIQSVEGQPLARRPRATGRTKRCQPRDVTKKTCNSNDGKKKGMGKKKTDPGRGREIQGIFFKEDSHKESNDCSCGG

[3] = target: T2, Serine/threonine-protein kinase TAO1 (Homo sapiens) (UniProt Q7L7X3); assay: Inhibition of TAOK1 (unknown origin) at 10 uM by Ambit Kinomescan binding assay relative to control; values are per cent of control
T2 sequence (whole entry): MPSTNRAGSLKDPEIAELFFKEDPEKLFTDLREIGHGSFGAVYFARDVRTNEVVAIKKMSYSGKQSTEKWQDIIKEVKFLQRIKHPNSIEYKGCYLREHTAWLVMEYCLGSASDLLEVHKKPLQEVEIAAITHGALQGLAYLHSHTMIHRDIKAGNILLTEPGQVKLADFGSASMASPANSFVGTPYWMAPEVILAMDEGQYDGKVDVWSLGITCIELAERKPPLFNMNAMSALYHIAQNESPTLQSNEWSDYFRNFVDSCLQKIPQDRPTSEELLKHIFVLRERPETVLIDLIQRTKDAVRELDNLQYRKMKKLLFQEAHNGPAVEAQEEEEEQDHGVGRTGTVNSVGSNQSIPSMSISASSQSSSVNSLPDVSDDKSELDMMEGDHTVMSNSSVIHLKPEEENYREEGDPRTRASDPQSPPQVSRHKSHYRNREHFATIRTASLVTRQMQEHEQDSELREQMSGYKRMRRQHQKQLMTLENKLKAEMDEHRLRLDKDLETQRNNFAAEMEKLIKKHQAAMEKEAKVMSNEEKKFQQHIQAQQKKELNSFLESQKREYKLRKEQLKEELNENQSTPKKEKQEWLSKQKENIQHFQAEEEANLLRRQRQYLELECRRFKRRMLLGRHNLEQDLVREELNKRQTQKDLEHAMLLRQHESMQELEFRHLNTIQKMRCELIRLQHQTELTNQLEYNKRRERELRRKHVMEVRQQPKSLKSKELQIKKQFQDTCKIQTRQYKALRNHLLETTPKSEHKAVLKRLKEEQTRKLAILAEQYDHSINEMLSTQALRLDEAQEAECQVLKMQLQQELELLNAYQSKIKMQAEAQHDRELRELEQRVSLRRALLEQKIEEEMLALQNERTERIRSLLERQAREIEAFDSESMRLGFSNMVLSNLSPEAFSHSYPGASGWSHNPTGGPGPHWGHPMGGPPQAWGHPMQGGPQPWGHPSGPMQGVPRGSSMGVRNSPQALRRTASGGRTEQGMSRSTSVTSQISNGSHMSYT

[4] = target: Serine/threonine-protein kinase MRCK beta (Homo sapiens) (UniProt Q9Y5S2); assay: Inhibition of MRCKB (unknown origin) at 10 uM by Ambit Kinomescan binding assay
Sequence of Serine/threonine-protein kinase MRCK beta (Homo sapiens) (Q9Y5S2 whole entry): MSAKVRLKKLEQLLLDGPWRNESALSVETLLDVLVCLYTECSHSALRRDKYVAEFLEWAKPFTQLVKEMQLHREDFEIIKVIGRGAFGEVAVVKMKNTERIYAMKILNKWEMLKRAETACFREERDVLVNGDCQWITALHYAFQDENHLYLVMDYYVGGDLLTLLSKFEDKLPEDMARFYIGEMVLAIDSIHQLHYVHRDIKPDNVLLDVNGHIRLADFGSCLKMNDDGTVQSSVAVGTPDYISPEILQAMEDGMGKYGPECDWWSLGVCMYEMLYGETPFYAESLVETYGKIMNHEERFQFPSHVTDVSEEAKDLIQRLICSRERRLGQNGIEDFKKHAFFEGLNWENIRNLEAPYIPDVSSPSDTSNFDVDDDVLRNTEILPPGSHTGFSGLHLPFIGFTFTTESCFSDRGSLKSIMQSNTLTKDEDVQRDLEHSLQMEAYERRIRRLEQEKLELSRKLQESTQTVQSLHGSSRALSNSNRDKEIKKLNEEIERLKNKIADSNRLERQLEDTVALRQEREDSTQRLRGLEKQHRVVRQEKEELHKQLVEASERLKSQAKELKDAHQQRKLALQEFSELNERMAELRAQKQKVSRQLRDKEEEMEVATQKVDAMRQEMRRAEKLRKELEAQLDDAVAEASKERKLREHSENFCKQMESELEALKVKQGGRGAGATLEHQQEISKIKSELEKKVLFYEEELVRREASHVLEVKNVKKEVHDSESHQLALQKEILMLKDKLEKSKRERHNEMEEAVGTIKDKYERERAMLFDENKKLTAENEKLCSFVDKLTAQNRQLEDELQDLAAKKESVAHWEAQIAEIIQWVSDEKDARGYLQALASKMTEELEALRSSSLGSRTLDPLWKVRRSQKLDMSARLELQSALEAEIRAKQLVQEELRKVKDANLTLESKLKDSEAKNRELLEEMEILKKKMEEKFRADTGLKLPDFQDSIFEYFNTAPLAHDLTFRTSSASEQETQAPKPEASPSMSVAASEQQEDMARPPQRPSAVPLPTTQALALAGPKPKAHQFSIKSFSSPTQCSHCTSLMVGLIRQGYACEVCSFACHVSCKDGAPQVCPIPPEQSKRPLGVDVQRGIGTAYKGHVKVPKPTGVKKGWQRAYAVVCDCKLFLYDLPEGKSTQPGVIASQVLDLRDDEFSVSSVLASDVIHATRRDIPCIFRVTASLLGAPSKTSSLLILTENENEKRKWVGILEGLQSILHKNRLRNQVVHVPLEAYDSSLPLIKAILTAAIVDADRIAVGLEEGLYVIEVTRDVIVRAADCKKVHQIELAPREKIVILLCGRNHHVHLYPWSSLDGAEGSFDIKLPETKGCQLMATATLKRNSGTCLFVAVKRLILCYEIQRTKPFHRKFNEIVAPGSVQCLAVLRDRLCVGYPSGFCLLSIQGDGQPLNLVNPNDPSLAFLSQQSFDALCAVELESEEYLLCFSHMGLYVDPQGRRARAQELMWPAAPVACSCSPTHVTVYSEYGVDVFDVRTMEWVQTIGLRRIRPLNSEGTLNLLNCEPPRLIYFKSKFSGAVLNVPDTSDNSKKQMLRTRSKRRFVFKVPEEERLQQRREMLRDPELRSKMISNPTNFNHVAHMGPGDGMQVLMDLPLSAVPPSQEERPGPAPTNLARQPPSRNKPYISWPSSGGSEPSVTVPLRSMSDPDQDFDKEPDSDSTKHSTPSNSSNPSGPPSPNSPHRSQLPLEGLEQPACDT

[5] = target: DNA-PK/Ku70/Ku85 (Homo sapiens) (UniProt P78527+P12956+P13010); assay: Inhibition of DNAPK ATP labeling site harbouring KGGSWIQEINVAEK in human A-375 cells at 5 uM by KiNativ Profiling analysis relative to control; assay type: cell-based
How it was run: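 Live A375 melanoma cells were treated with compound at 0.5 or 5 μM, then lysed. Lysates were labeled with a lysine-reactive ATP or ADP-biotin probe. The read-out was protection of each kinase probe-labeling site from labeling, relative to control.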

Work on `CCN1CCN(Cc2ccc(NC(=O)c3ccc(C)c(Oc4ccnc5[nH]ccc45)c3)cc2C(F)(F)F)CC1` yielded an inhibition [1] of 7.9%, an inhibition [2] of 11% and a residual activity [3] of 3%. The inhibition [4] was “inactive”.
In the case of `CCN1CCN(Cc2ccc(NC(=O)c3ccc(C)c(/C=C/c4cnc5[nH]ccc5c4OC)c3)cc2C(F)(F)F)CC1`, the inhibition [5] is reported as -8.9%.
